Results gathered from unrelated publications.
Cell line: PC-3
Observed: cell growth or viability

| SMILES | test | setting | quantity | result |
| --- | --- | --- | --- | --- |
| C=CCOc1ccc2c(C)c(CC)c(=O)oc2c1C | MTT | 125 µg/mL | viability | 95.8% |
| Cc1nc(Nc2ccc3c(c2)/C(=C/c2ccccc2)C(=O)N3Cc2ccccc2)c2ccccc2n1 | MTT | – | IC50 | > 50 µM |
| COc1ccc(-c2cc(-c3c(OC)cccc3OC)c3c(=O)[nH]c(=O)[nH]c3n2)cc1 | MTT | 48 h | IC50 | 41.5 µM |
| Cc1nc(Nc2ccc3c(c2)C(C)(C)C(=O)N3C)c2ccccc2n1 | MTT | – | IC50 | 26.3 µM |
| COc1ccc(-c2cc(-c3ccccc3Cl)c3c(=O)n(C)c(=O)n(C)c3n2)cc1 | MTT | 48 h | IC50 | 6.79 µM |
| C=CC(=O)c1cccnc1Nc1cc(C(F)(F)F)ccc1OC | SRB | 48 h | GI50 | 5.58 µM |
| CCc1c(C)c2ccc(OCC(=O)NNC(=S)Nc3ccccc3)c(C)c2oc1=O | MTT | 500 µg/mL | viability | 2.61% |
| CCCOc1nc(-c2cccc(O)c2)cc(-c2cc3cc(Cl)ccc3nc2N2CCOCC2)c1C#N | MTT | 72 h | IC50 | 0.542 µM |
| COc1ccc(-c2cc(-c3ccc(Br)cc3)c3c(=O)n(C)c(=O)n(C)c3n2)cc1 | MTT | 48 h | IC50 | 8.58 µM |
| Cc1c(Cc2ccccc2)c(=O)oc2c(C)c(OCC(=O)NN=Cc3ccc(Cl)cc3)ccc12 | MTT | 1000 µg/mL | viability | 2.23% |
| Cc1nc(Nc2ccc3c(c2)/C(=C/c2ccccc2)C(=O)N3C)c2ccccc2n1 | MTT | – | IC50 | 18.7 µM |
| Cc1nc2ccc(CN(C)c3ccc(C(=O)N[C@@H](CCC(=O)O)C(=O)O)s3)cc2c(=O)[nH]1 | MTT | 48 h | IC50 | 3.09 µM |
| COc1cc2ncnc(Nc3ccc4c(c3)/C(=C/c3cccc(Cl)c3)C(=O)N4C)c2cc1OC | MTT | – | IC50 | 22.2 µM |
| Cc1c(Cc2ccccc2)c(=O)oc2c(C)c(OCC(=O)NN=Cc3ccc([N+](=O)[O-])cc3)ccc12 | MTT | 500 µg/mL | viability | 5.03% |
| COc1ccc(-c2cc(-c3cc(OC)ccc3OC)c3c(=O)n(C)c(=O)n(C)c3n2)cc1 | MTT | 48 h | IC50 | 24.6 µM |
| Nc1n[nH]c2nc(-c3cccc(O)c3)cc(-c3cc4cc(Cl)ccc4nc3N3CCOCC3)c12 | MTT | 72 h | IC50 | 0.166 µM |
| CCc1c(C)c2ccc(OCc3nnc(S)n3N)c(C)c2oc1=O | MTT | 31.25 µg/mL | viability | 58.5% |
| COc1ccc(-c2cc(-c3ccc(Cl)cc3)c3c(=O)n(C)c(=O)n(C)c3n2)cc1 | MTT | 48 h | IC50 | 13.5 µM |
| Cc1nc(Nc2ccc3c(c2)/C(=C/c2ccccc2C)C(=O)N3C)c2ccccc2n1 | MTT | – | IC50 | 15.9 µM |
| Cc1c(Cc2ccccc2)c(=O)oc2c(C)c(OCC(=O)NN=Cc3ccccc3)ccc12 | MTT | 250 µg/mL | viability | 14.1% |
| COc1ccc(-c2cc(-c3cccc(Br)c3)c3c(=O)n(C)c(=O)n(C)c3n2)cc1 | MTT | 48 h | IC50 | 18.4 µM |
| CCCOc1ccc2c(C)c(CC)c(=O)oc2c1C | MTT | 125 µg/mL | viability | 56.8% |
| C=CC(=O)c1cccnc1Nc1cccc(C(F)(F)F)c1 | SRB | 48 h | GI50 | 11.4 µM |
| COc1ccc(-c2cc(-c3c(OC)cccc3OC)c3c(=O)n(C)c(=O)n(C)c3n2)cc1 | MTT | 48 h | IC50 | 18.6 µM |
| Cc1nc(N(Cc2ccccc2)c2ccc3c(c2)/C(=C/c2ccccc2)C(=O)N3Cc2ccccc2)c2ccccc2n1 (mixture of isomers) | MTT | – | IC50 | 0.56 µM |
